In ChEMBL document CHEMBL1799921, “3-(1,3,4-Thiadiazole-2-yl)quinoline derivatives: synthesis, characterization and anti-microbial activity” (Eur J Med Chem, 2011):
≈ marks a conversion by molar mass, not a printed value.

Experiments:
[1] = test system: Streptococcus pyogenes; experiment: Antibacterial activity against Streptococcus pyogenes measured at MIC after 18 hrs by halo zone test; format: functional
How it was run: (§1)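 Disk diffusion. Strains subcultured 18 h at 37 °C in BHI, then suspended in saline by McFarland to about 10⁵ CFU/mL. Suspension mixed 1:1 with antibiotic agar at 40 °C and plated. 6.0 mm paper disks loaded with dilutions from a DMSO stock (1 mg per 100 of DMSO). Incubated 18 h at 36 °C. Inhibition zone (mm) measured at the MIC. Amoxicillin and DMSO disks as controls.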

[2] = test system: Escherichia coli; experiment: Antibacterial activity against Escherichia coli measured at MIC after 18 hrs by halo zone test; format: functional; how it was run: as §1
[3] = test system: Escherichia coli; experiment: Antibacterial activity against Escherichia coli after 18 hrs by macro-dilution test; format: functional
How it was run: (§2)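 Tube macro-dilution. Compounds in DMSO serially diluted to final […]. 24 h old inoculum added to each tube. Standard inoculum […]. Incubated 18 h at 37 °C. MIC is the lowest concentration with no visible growth, read visually. DMSO negative and amoxicillin positive controls.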

[4] = test system: Salmonella typhimurium; experiment: Antibacterial activity against Salmonella Typhimurium after 18 hrs by macro-dilution test; format: functional, Salmonella enterica subsp. enterica serovar Typhimurium; conditions: Salmonella enterica; how it was run: as §2
[5] = test system: Salmonella typhimurium; experiment: Antibacterial activity against Salmonella Typhimurium measured at MIC after 18 hrs by halo zone test; format: functional, Salmonella enterica subsp. enterica serovar Typhimurium; how it was run: as §1
[6] = test system: Staphylococcus aureus; experiment: Antibacterial activity against Staphylococcus aureus after 18 hrs by macro-dilution test; format: functional; how it was run: as §2
[7] = test system: Streptococcus pyogenes; experiment: Antibacterial activity against Streptococcus pyogenes after 18 hrs by macro-dilution test; format: functional; how it was run: as §2
[8] = test system: Staphylococcus aureus; experiment: Antibacterial activity against Staphylococcus aureus measured at MIC after 18 hrs by halo zone test; format: functional; how it was run: as §1

| MIC [3] [µg/mL] | MIC [4] [µg/mL] | MIC [6] [µg/mL] | MIC [7] [µg/mL] | SMILES | inhibition zone (IZ) [1] [mm] | inhibition zone (IZ) [2] [mm] | inhibition zone (IZ) [5] [mm] | inhibition zone (IZ) [8] [mm] |
| --- | --- | --- | --- | --- | --- | --- | --- | --- |
| 128 (≈ 313 µM) | 256 (≈ 625 µM) | 256 (≈ 625 µM) | 256 (≈ 625 µM) | S=C(N/N=C/c1cc2cccc(Cl)c2nc1Cl)NC1CCCCCCC1 | 17.54 | 17.62 | 17.54 |  |
| 64 (≈ 170 µM) | 32 (≈ 84.9 µM) | 32 (≈ 84.9 µM) | 64 (≈ 170 µM) | Fc1ccc(F)c(NC(=S)N/N=C/c2cc3ccccc3nc2Cl)c1 | 14.07 | 10.13 | 11.56 | 16.75 |
| 64 (≈ 180 µM) | 64 (≈ 180 µM) | 32 (≈ 90.2 µM) | 32 (≈ 90.2 µM) | Cc1ccc(NC(=S)N/N=C/c2cc3ccccc3nc2Cl)cc1 | 17.43 | 16.65 | 18.02 | 17.93 |
| 32 (≈ 82.9 µM) | 256 (≈ 663 µM) | 64 (≈ 166 µM) | 64 (≈ 166 µM) | O=[N+]([O-])c1ccc(NC(=S)N/N=C/c2cc3ccccc3nc2Cl)cc1 | 12.25 | 13.27 |  | 13.46 |
| 256 (≈ 918 µM) | 256 (≈ 918 µM) | 64 (≈ 230 µM) | 128 (≈ 459 µM) | Cc1cccc2cc(/C=N/NC(N)=S)c(Cl)nc12 | 17.1 |  | 18.02 | 12.76 |
| 256 (≈ 738 µM) | 256 (≈ 738 µM) | 256 (≈ 738 µM) | 256 (≈ 738 µM) | Cc1cccc2cc(/C=N/NC(=S)NC3CCCC3)c(Cl)nc12 | 18.71 | 16.97 | 17.44 | 20.04 |
| 128 (≈ 355 µM) | 256 (≈ 709 µM) | 128 (≈ 355 µM) | 256 (≈ 709 µM) | Cc1cccc2cc(/C=N/NC(=S)NC3CCCCC3)c(Cl)nc12 | 11.08 | 21.27 | 15.66 | 12.75 |
| 256 (≈ 658 µM) | 128 (≈ 329 µM) | 256 (≈ 658 µM) | 128 (≈ 329 µM) | Cc1cccc2cc(/C=N/NC(=S)NC3CCCCCCC3)c(Cl)nc12 | 14.45 | 16.61 | 22.51 | 15.78 |
| 64 (≈ 173 µM) | 32 (≈ 86.7 µM) | 32 (≈ 86.7 µM) | 64 (≈ 173 µM) | Cc1ccccc1NC(=S)N/N=C/c1cc2cccc(C)c2nc1Cl | 18.81 | 15.17 | 13.94 | 14.8 |
| 64 (≈ 173 µM) | 32 (≈ 86.7 µM) | 32 (≈ 86.7 µM) | 64 (≈ 173 µM) | Cc1ccc(NC(=S)N/N=C/c2cc3cccc(C)c3nc2Cl)cc1 | 17.65 | 18.67 | 17.18 | 19.24 |
| 32 (≈ 80 µM) | 64 (≈ 160 µM) | 64 (≈ 160 µM) | 32 (≈ 80 µM) | Cc1cccc2cc(/C=N/NC(=S)Nc3ccc([N+](=O)[O-])cc3)c(Cl)nc12 | 13.27 | 17.48 | 14.23 | 17.31 |
| 64 (≈ 167 µM) | 64 (≈ 167 µM) | 64 (≈ 167 µM) | 64 (≈ 167 µM) | CC(=O)NC1=NN(C(C)=O)C(c2cc3cccc(Cl)c3nc2Cl)S1 (stereo not given) | 19.91 | 16.72 | 17.27 | 18.13 |
| 128 (≈ 284 µM) | 128 (≈ 284 µM) | 64 (≈ 142 µM) | 64 (≈ 142 µM) | CC(=O)N1N=C(N(C(C)=O)C2CCCC2)SC1c1cc2cccc(Cl)c2nc1Cl (stereo not given) | 14.15 | 18.18 | 15.17 | 18.03 |
| 128 (≈ 275 µM) | 256 (≈ 550 µM) | 64 (≈ 138 µM) | 128 (≈ 275 µM) | CC(=O)N1N=C(N(C(C)=O)C2CCCCC2)SC1c1cc2cccc(Cl)c2nc1Cl (stereo not given) | 17.73 | 15.23 | 16.72 | 17.39 |
| 64 (≈ 130 µM) | 64 (≈ 130 µM) | 64 (≈ 130 µM) | 128 (≈ 259 µM) | CC(=O)N1N=C(N(C(C)=O)C2CCCCCCC2)SC1c1cc2cccc(Cl)c2nc1Cl (stereo not given) | 17.94 | 16.36 | 18.54 | 17.62 |
| 64 (≈ 129 µM) | 64 (≈ 129 µM) | 64 (≈ 129 µM) | 64 (≈ 129 µM) | CC(=O)N(C1=NN(C(C)=O)C(c2cc3cccc(Cl)c3nc2Cl)S1)c1cc(F)ccc1F (stereo not given) | 13.92 | 16.45 | 17.59 | 12.99 |
| 64 (≈ 135 µM) | 64 (≈ 135 µM) | 64 (≈ 135 µM) | 64 (≈ 135 µM) | CC(=O)N(C1=NN(C(C)=O)C(c2cc3cccc(Cl)c3nc2Cl)S1)c1ccc(C)cc1 (stereo not given) | 17.09 | 18.11 | 16.88 | 15.67 |
| 64 (≈ 183 µM) | 64 (≈ 183 µM) | 64 (≈ 183 µM) | 64 (≈ 183 µM) | CC(=O)NC1=NN(C(C)=O)C(c2cc3ccccc3nc2Cl)S1 (stereo not given) | 16.97 | 17.76 | 13.42 | 15.67 |
| 128 (≈ 428 µM) | 128 (≈ 428 µM) | 64 (≈ 214 µM) | 64 (≈ 214 µM) | NC(=S)N/N=C/c1cc2cccc(Cl)c2nc1Cl | 19.58 | 15.8 | 16.66 | 21.13 |
| 256 (≈ 697 µM) | 128 (≈ 348 µM) | 128 (≈ 348 µM) | 256 (≈ 697 µM) | S=C(N/N=C/c1cc2cccc(Cl)c2nc1Cl)NC1CCCC1 | 13.15 | 17.18 | 15.17 | 17.68 |
| 256 (≈ 671 µM) | 256 (≈ 671 µM) | 64 (≈ 168 µM) | 128 (≈ 336 µM) | S=C(N/N=C/c1cc2cccc(Cl)c2nc1Cl)NC1CCCCC1 | 13.73 | 15.23 | 15.72 | 17.23 |
| 64 (≈ 164 µM) | 32 (≈ 82.2 µM) | 32 (≈ 82.2 µM) | 64 (≈ 164 µM) | Cc1ccccc1NC(=S)N/N=C/c1cc2cccc(Cl)c2nc1Cl | 10.26 | 13.47 | 10.53 | 18.9 |
| 64 (≈ 156 µM) | 64 (≈ 156 µM) | 64 (≈ 156 µM) | 32 (≈ 77.8 µM) | Fc1ccc(F)c(NC(=S)N/N=C/c2cc3cccc(Cl)c3nc2Cl)c1 | 15.92 | 13.75 | 14.92 | 12.15 |
| 64 (≈ 164 µM) | 32 (≈ 82.2 µM) | 64 (≈ 164 µM) | 32 (≈ 82.2 µM) | Cc1ccc(NC(=S)N/N=C/c2cc3cccc(Cl)c3nc2Cl)cc1 | 15.76 | 15.88 | 17.55 | 15.01 |
| 256 (≈ 609 µM) | 64 (≈ 152 µM) | 32 (≈ 76.1 µM) | 64 (≈ 152 µM) | O=[N+]([O-])c1ccc(NC(=S)N/N=C/c2cc3cccc(Cl)c3nc2Cl)cc1 | 15.26 |  | 15.99 | 19.7 |
| 256 (≈ 967 µM) | 128 (≈ 483 µM) | 128 (≈ 483 µM) | 64 (≈ 242 µM) | NC(=S)N/N=C/c1cc2ccccc2nc1Cl | 16.97 | 17.76 | 12.42 | 11.67 |
| 128 (≈ 385 µM) | 128 (≈ 385 µM) | 64 (≈ 192 µM) | 128 (≈ 385 µM) | S=C(N/N=C/c1cc2ccccc2nc1Cl)NC1CCCC1 | 21.07 | 21.12 | 22.58 | 19.52 |
| 128 (≈ 369 µM) | 128 (≈ 369 µM) | 256 (≈ 738 µM) | 256 (≈ 738 µM) | S=C(N/N=C/c1cc2ccccc2nc1Cl)NC1CCCCC1 | 12.38 | 17.68 | 15.93 | 12.37 |
| 256 (≈ 683 µM) | 128 (≈ 341 µM) | 256 (≈ 683 µM) | 128 (≈ 341 µM) | S=C(N/N=C/c1cc2ccccc2nc1Cl)NC1CCCCCCC1 | 13.67 | 13.23 | 19.73 | 9.9 |
| 32 (≈ 90.2 µM) | 64 (≈ 180 µM) | 256 (≈ 721 µM) | 64 (≈ 180 µM) | Cc1ccccc1NC(=S)N/N=C/c1cc2ccccc2nc1Cl | 16.48 | 18.84 | 14.73 |  |
